{"source": "paper PMC10559049", "about": "(Heliyon, 2023)", "key": {"[1]": {"test_system": "LPS-treated BV2 microglial cells", "conditions": "15 μmol; cited from earlier work"}, "[2]": {"conditions": "named as a side effect restricting use; cited from earlier work"}, "[3]": {"conditions": "named as a side effect restricting use; cited from earlier work", "remark": "listed apart in the source"}, "[4]": {"target": "T1, sEH (Homo sapiens, UniProt P34913)", "T1 sequence (P34913 1-555)": "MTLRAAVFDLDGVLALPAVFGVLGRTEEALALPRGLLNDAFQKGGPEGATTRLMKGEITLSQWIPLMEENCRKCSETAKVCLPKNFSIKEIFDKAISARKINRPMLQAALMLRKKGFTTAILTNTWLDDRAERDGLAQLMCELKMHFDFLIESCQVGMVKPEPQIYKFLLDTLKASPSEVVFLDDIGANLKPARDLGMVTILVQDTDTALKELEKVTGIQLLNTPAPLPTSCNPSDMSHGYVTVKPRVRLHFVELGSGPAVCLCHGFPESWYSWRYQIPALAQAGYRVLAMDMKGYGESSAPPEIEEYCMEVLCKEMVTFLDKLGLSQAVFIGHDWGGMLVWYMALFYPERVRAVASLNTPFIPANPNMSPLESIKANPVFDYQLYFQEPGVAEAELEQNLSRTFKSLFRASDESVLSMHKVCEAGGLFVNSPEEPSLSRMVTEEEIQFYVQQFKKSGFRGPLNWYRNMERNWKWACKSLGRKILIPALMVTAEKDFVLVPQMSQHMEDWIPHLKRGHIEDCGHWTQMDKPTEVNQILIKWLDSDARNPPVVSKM", "assay": "Enzyme kinetics analysis", "format": "biochemical", "procedure,_shortened": "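Recombinant human sEH (250 ng/mL) in 25 mM Tris–HCl, pH 7.0, with 0.1 mg/mL BSA, mixed with inhibitor in methanol, then PHOME substrate added at several concentrations. Product fluorescence was read at ex 330/em 465 nm. Initial velocities at each fixed inhibitor concentration were plotted double-reciprocally (Lineweaver–Burk) to assign inhibition mode and derive Ki. Triplicates in three independent experiments, mean ± SEM.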"}, "[5]": {"target": "T1, sEH", "assay": "biochemical"}, "[6]": {"test_system": "sEH", "conditions": "derived from the leaves of Capsicum chinense; cited from earlier work"}}}
{"compound": "O=C(C=Cc1cc(O)c2c(c1)C(C(=O)NCCc1ccc(O)cc1)C(c1ccc(O)c(O)c1)O2)NCCc1ccc(O)cc1", "note": "(stereo not shown) [3,3′-demethyl-grossamide]", "values": [{"measurement": "anti-neuroinflammatory activities via TNF-α suppression", "setting": "[1]", "value": "exerted anti-neuroinflammatory activities"}]}
{"compound": "O=C(O)CCCCCCCCCCCNC(=O)NC12CC3CC(CC(C3)C1)C2", "note": "[AUDA, 12-(3-adamantane-1-yl-ureido)-dodecanoic acid]", "values": [{"measurement": "metabolic stability", "setting": "[2]", "value": "metabolic instability"}, {"measurement": "water solubility", "setting": "[3]", "value": "limited water solubility"}]}
{"compound": "COc1cc([C@@H]2Oc3c(OC)cc(/C=C/C(=O)NCCc4ccc(O)cc4)cc3[C@H]2C(=O)NCCc2ccc(O)cc2)ccc1O", "note": "[Compound 5, grossamide]", "values": [{"measurement": "Ki", "setting": "[4]", "value": 1.5, "unit": "µM"}, {"measurement": "Inhibition type", "setting": "[4]; Lineweaver-Burk plots", "value": "Competitive"}, {"measurement": "IC50", "setting": "[5]", "value": "3.3 ± 0.3", "unit": "µM"}]}
{"compound": "O=C(/C=C/c1ccc(O)cc1)NCCc1ccc(O)cc1", "note": "[N-trans-Coumaroyltyramine]", "values": [{"measurement": "mode of inhibition against sEH", "setting": "[6]", "value": "competitive inhibition"}]}
{"compound": "COc1cc(/C=C/C(=O)NCCc2ccc(O)cc2)ccc1O", "note": "[N-trans-feruloyltyramine]", "values": [{"measurement": "mode of inhibition against sEH", "setting": "[6]", "value": "competitive inhibition"}]}
{"compound": "COc1cc(/C=C(C(=O)NCCc2ccc(O)cc2)\\C(=C/c2ccc(O)c(OC)c2)C(=O)NCCc2ccc(O)cc2)ccc1O", "note": "[cannabisin G]", "values": [{"measurement": "anti-neuroinflammatory activities via TNF-α suppression", "setting": "[1]", "value": "exerted anti-neuroinflammatory activities"}]}
{"compound": "coumaroyl-amino butanol glucopyranoside", "values": [{"measurement": "anti-neuroinflammatory activities via TNF-α suppression", "setting": "[1]", "value": "exerted anti-neuroinflammatory activities"}]}
